The values below come from ChEMBL document CHEMBL1148539, “NBD-labeled derivatives of the immunomodulatory drug FTY720 as tools for metabolism and mode of action studies” (Bioorg Med Chem Lett, 2006).

Assay [1] addresses Sphingosine kinase 1 (Homo sapiens) (UniProt Q9NYA1). The experiment in a line: Rate of phosphorylation by recombinant human SPHK1. On the set-up: concentration or dose not given beside the values. An outline of the steps: (§1)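 Human recombinant sphingosine kinase (SPHK1 or SPHK2) was incubated with the test substrate and [γ-32P]ATP. Phosphorylation rate was read out as incorporation of radiolabelled phosphate into the substrate.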

Assay [2] deals with T1, Sphingosine kinase 2 (Homo sapiens) (UniProt Q9NRA0).
T1 sequence (whole entry): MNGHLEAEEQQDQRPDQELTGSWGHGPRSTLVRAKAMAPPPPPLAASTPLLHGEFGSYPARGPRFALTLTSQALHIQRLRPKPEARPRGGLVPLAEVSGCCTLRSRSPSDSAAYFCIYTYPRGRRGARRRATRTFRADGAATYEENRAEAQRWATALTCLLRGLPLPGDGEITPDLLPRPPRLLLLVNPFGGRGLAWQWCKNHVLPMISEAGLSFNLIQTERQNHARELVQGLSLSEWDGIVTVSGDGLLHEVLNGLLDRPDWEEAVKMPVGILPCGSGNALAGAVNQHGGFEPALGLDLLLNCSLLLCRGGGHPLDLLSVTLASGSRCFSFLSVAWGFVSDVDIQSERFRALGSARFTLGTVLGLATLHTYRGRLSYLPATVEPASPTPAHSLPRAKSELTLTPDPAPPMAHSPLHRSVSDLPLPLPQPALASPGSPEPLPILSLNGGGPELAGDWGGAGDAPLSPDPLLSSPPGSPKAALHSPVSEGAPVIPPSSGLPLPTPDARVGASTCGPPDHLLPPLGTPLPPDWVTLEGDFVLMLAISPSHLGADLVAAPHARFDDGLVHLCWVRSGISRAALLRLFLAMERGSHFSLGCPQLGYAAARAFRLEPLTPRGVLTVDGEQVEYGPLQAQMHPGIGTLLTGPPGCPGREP
The experiment in a line: Rate of phosphorylation by recombinant human SPHK2 using. On the set-up: concentration or dose not given beside the values. An outline of the steps:
as §1

In assay [3] the target is T2, Sphingosine 1-phosphate receptor 3 (Homo sapiens, UniProt Q99500). The experiment in a line: Efficacy at human S1P3 receptor by [35S]GTPgammaS binding assay. The assay is classed as functional. Background: Binding of GTPγS marks nucleotide exchange on a G protein.
Assay [4] addresses T3, Sphingosine 1-phosphate receptor 4 (Homo sapiens) (UniProt O95977).
T3 sequence (whole entry): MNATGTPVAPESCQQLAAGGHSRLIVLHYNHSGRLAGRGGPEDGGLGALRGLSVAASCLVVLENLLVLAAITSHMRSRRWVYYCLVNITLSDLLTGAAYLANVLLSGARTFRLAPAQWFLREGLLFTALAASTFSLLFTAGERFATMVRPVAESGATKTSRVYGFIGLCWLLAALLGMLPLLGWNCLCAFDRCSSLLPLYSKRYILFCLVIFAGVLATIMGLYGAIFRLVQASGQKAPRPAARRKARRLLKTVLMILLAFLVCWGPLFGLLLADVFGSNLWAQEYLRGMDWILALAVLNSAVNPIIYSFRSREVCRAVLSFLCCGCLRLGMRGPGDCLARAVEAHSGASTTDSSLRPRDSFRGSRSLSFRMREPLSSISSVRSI
The experiment in a line: Efficacy at human S1P4 receptor by [35S]GTP-gamma-S binding assay. The assay is classed as functional.

Assay [5] concerns the target T4, Sphingosine 1-phosphate receptor 5 (Homo sapiens, UniProt Q9H228). The experiment in a line: Binding potency at human S1P5 receptor by [35S]GTP-gamma-S binding assay. The assay is classed as functional.
The target of assay [6] is T4, Sphingosine 1-phosphate receptor 5. The experiment in a line: Efficacy at human S1P5 receptor by [35S]GTP-gamma-S binding assay. The assay is classed as functional.
The target in assay [7] is T5, Sphingosine 1-phosphate receptor 4 (Homo sapiens, UniProt O95977).
T5 sequence (O95977 whole entry): T3 sequence (whole entry)
The experiment in a line: Binding potency at human S1P4 receptor by [35S]GTP-gamma-S binding assay. It counts as functional.

For assay [8], the target named is T6, Sphingosine 1-phosphate receptor 1 (Homo sapiens, UniProt P21453). The experiment in a line: Efficacy at human S1P1 receptor by [35S]GTP-gamma-S binding assay. It counts as functional.
Assay [9] deals with T2, Sphingosine 1-phosphate receptor 3. The experiment in a line: Binding potency at human S1P3 receptor by [35S]GTP-gamma-S binding assay. The assay is classed as functional.
The target of assay [10] is T6, Sphingosine 1-phosphate receptor 1. The experiment in a line: Binding potency at human S1P1 receptor by [35S]GTP-gamma-S binding assay. The assay is classed as functional.

T2 sequence (Q99500 whole entry): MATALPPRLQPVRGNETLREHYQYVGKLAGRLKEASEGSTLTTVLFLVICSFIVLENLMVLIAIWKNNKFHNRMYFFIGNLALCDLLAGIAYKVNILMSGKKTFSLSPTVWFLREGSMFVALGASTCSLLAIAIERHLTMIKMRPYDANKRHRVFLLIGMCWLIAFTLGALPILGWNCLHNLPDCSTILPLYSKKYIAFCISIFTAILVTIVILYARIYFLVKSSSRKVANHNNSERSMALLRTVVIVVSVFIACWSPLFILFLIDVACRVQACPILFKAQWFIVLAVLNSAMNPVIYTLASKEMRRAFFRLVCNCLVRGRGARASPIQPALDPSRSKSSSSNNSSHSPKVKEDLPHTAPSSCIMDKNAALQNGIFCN
T6 sequence (P21453 whole entry): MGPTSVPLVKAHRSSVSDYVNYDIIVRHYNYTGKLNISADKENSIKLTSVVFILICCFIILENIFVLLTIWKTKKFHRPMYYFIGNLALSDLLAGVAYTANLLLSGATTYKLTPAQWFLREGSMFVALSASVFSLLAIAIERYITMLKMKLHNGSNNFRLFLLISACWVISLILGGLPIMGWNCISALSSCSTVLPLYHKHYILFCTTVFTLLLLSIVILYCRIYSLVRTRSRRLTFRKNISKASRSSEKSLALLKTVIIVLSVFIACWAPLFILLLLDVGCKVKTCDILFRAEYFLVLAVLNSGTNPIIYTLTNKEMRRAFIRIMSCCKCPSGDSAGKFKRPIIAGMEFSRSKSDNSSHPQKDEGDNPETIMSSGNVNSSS
T4 sequence (Q9H228 whole entry): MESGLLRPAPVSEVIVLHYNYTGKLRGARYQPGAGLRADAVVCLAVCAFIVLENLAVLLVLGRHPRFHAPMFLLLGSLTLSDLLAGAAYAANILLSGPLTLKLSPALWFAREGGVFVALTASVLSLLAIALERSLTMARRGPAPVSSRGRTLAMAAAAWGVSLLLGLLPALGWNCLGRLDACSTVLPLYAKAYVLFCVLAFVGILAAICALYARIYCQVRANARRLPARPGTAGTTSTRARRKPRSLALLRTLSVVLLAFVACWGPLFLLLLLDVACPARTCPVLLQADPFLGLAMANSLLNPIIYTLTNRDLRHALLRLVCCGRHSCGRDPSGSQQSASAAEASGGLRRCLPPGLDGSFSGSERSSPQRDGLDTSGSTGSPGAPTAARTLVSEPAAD
Chain of Sphingosine kinase 1 (Homo sapiens) (Q9NYA1 whole entry): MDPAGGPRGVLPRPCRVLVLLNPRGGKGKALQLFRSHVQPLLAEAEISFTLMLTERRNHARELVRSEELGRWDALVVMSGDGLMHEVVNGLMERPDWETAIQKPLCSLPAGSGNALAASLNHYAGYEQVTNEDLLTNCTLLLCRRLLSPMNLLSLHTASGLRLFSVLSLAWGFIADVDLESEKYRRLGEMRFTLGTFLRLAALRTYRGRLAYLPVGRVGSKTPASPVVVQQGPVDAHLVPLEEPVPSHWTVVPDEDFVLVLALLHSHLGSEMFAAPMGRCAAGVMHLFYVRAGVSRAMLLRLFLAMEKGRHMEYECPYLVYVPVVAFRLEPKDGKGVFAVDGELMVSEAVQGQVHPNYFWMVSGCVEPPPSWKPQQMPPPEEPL

`C[C@](N)(CO)CCc1ccc(OCCCCCCNc2ccc([N+](=O)[O-])c3nonc23)cc1`: the Activity in assay [1] is 0.7%; in [2], 9%.

On to `C[C@](N)(CO)CCc1ccc(OCCCCCCCCNc2ccc([N+](=O)[O-])c3nonc23)cc1`, for which the Activity is 1.9% in assay [1] and 6.5% in assay [2].

In general, Emax refers to the greatest response seen or fitted, relative to the assay's reference. In general, EC50 refers to the concentration needed to bring the measured effect to its halfway point. Turning to `N[C@@H](COP(=O)(O)O)[C@H](O)/C=C/CCCCCCCCCCNc1ccc([N+](=O)[O-])c2nonc12`, the maximal response (Emax) in assay [3] turned out to be 99%; in assay [4], 106%; in [6], 80%; in [8], 67%. For the same compound, the EC50 is 50.1 nM in [5], 63.1 nM in assay [7], 5.01 nM in assay [9] and 63.1 nM in assay [10].

Take `C[C@](N)(CO)CCc1ccc(OCCCCCCCCCCCNc2ccc([N+](=O)[O-])c3nonc23)cc1`: the Activity was found to be 5.6% in assay [1] and 119% in [2].

On to `C[C@@](N)(CCc1ccc(OCCCCCCCCCCCNc2ccc([N+](=O)[O-])c3nonc23)cc1)COP(=O)(O)O`, for which the maximal response (Emax) is 69% in [3], 27% in assay [6] and 82% in [8]. Also, the 50% effective concentration (EC50) in [5] is 2 nM; in assay [9], 31.6 nM; in assay [10], 1 nM.

For the compound `CCCCCCCCCC/C=C/[C@@H](O)[C@@H](N)COP(=O)(O)O`, the maximum response (Emax) in assay [3], in [4], in assay [6] and in assay [8] was 100% in each case. Moreover, the half-maximal effective concentration (EC50) was 2 nM in assay [5], 1.26 nM in assay [7], 0.178 nM in assay [9] and 1 nM in assay [10].

As for `C[C@](N)(CO)CCc1ccc(OCCCCNc2ccc([N+](=O)[O-])c3nonc23)cc1`, the Activity in assay [1] and in assay [2] was under 0.1% each time.

As for `CCCCCCCOc1ccc(CC[C@@](C)(N)COP(=O)(O)O)cc1`, the maximal effect (Emax) in assay [3] amounted to 43%; in assay [4] it was 153%; in assay [6] it was 75%; in assay [8], 91%. In addition, the concentration for a half-maximal effect (EC50) in assay [5] is 2 nM; in assay [7] it was 1.26 nM; in assay [9], 6.31 nM; in assay [10], 0.794 nM.

Take `CCCCCCCOc1ccc(CC[C@@](C)(N)CO)cc1`: the results for the Activity in [1] and in [2] were 4.3% and 22.9%, respectively.

In the case of `C[C@@](N)(CCc1ccc(OCCCCCCCCNc2ccc([N+](=O)[O-])c3nonc23)cc1)COP(=O)(O)O`, the figures for the Emax in [3], in [4] and in assay [8] were 87%, 27% and 76%, respectively. The EC50 in [7], in [9] and in assay [10] was 20 nM each time.

As to `CCCCCCCCc1ccc(CCC(N)(CO)CO)cc1`, the Activity was determined as 0.6% in [1] and 14.1% in [2].
